# Where a SMILES comes first, the peptide text is derived from it. [ ]: non-standard residue; d: D form. The star is where a group is joined. Dolaproine = CO[C@@H]([C@@H]1CCCN1)[C@@H](C)C(=O)O; Dil = CC[C@H](C)[C@H](NC)[C@@H](CC(=O)O)OC; X1 = C[C@@H](N*)[C@@H](O)c1ccccc1; NMeV = CN[C@H](C(=O)O)C(C)C
# Assays:
# NCI-H524 [1] = assay: Cytotoxicity in human NCI-H524 cells pre-incubated for 2 hrs in presence of 100 uM octreotide followed by compound wash out and subsequently incubated for 70 hrs by Cell Titer Glo assay; format: functional, cell-based
# Method in brief: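 Octreotide receptor-blockade variant: NCI-H524 cells (5,000/well) were pretreated with octreotide acetate for 30 min, then given compound for 2 h in a ten-point three-fold series.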
# NCI-H524 [2] = assay: Cytotoxicity in human NCI-H524 cells pre-incubated for 2 hrs followed by compound wash out and subsequently incubated for 70 hrs by Cell Titer Glo assay; format: functional, cell-based
# Method in brief: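 Cells were then spun, washed with fresh medium, resuspended and grown a further 70 h. Proliferation was read by CellTiter-Glo luminescence, and % inhibition calculated relative to vehicle. IC50 came from a four-parameter nonlinear fit.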
# [3] = molecular target: Somatostatin receptor type 2 (Homo sapiens, UniProt P30874); assay: Displacement of [125I]somatostatin from human SSTR2 expressed in CHO-K1 cell membranes after 240 mins
# Sequence of Somatostatin receptor type 2 (P30874 whole entry): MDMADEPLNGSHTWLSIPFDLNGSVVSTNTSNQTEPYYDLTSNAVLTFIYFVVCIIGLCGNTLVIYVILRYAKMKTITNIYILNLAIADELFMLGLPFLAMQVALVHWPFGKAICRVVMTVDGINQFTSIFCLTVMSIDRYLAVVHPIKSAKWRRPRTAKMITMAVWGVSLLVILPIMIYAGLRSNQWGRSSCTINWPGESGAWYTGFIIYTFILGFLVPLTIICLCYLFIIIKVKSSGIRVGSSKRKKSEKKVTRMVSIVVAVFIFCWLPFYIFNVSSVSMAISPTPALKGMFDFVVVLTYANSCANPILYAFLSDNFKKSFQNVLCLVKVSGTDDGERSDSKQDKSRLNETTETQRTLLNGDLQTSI
# Method in brief: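 Membranes from CHO-K1 cells stably expressing human SSTR2, prepared in modified HEPES pH 7.4. Nonspecific binding was defined with 1 µM somatostatin. Bound ligand was measured by filtration, 3 washes and counting. Six test concentrations were run, top 10 nM, in five-fold dilutions.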
Ki [3],SMILES,IC50 (NCI-H524 [1]),IC50 (NCI-H524 [2])
0.18 nM,CC[C@H](C)[C@@H]([C@@H](CC(=O)N1CCC[C@H]1[C@H](OC)[C@@H](C)C(=O)N[C@H](C)[C@@H](O)c1ccccc1)OC)N(C)C(=O)[C@@H](NC(=O)[C@H](C(C)C)N(C)C(=O)OCCSSC[C@H](NC(=O)[C@@H]1CSSC[C@H](NC(=O)[C@H](N)Cc2ccccc2)C(=O)N[C@@H](Cc2ccc(O)cc2)C(=O)N[C@H](Cc2c[nH]c3ccccc23)C(=O)N[C@@H](CCCCN)C(=O)N[C@@H]([C@@H](C)O)C(=O)N1)C(N)=O)C(C)C,1430 nM,1260 nM
,CC[C@H](C)[C@@H]([C@@H](CC(=O)N1CCC[C@H]1[C@H](OC)[C@@H](C)C(=O)N[C@H](C)[C@@H](O)c1ccccc1)OC)N(C)C(=O)[C@@H](NC(=O)[C@@H](NC)C(C)C)C(C)C (H-[NMeV]V[Dil][Dolaproine]-X1),,3.7 nM
0.77 nM,CO[C@H]1C(=O)[C@]2(C)[C@@H](OC)C[C@H]3OC[C@@]3(OC(C)=O)[C@H]2[C@H](OC(=O)c2ccccc2)[C@]2(O)C[C@H](OC(=O)[C@H](OC(=O)OCCSSCCCN[C@H](Cc3ccccc3)C(=O)N[C@H]3CSSC[C@@H](C(=O)N[C@H](CO)[C@@H](C)O)NC(=O)[C@H]([C@@H](C)O)NC(=O)[C@H](CCCCN)NC(=O)[C@@H](Cc4c[nH]c5ccccc45)NC(=O)[C@H](Cc4ccccc4)NC3=O)[C@@H](NC(=O)OC(C)(C)C)c3ccccc3)C(C)=C1C2(C)C,157 nM,150 nM
0.14 nM,COc1cc2cc(c1Cl)N(C)C(=O)C[C@H](OC(=O)[C@H](C)N(C)C(=O)CCSC1CC(=O)N(CCCNC(=O)CNC(=O)[C@H](CC(C)C)NC(=O)[C@H](Cc3ccccc3)NC(=O)CNC(=O)CCCCCN3C(=O)CC(SCCCN[C@H](Cc4ccccc4)C(=O)N[C@H]4CSSC[C@@H](C(=O)N[C@H](CO)[C@@H](C)O)NC(=O)[C@H]([C@@H](C)O)NC(=O)[C@H](CCCCN)NC(=O)[C@@H](Cc5c[nH]c6ccccc56)NC(=O)[C@H](Cc5ccccc5)NC4=O)C3=O)C1=O)[C@@]1(C)O[C@H]1[C@H](C)[C@@H]1C[C@@](O)(NC(=O)O1)[C@H](OC)/C=C/C=C(\C)C2 (stereo partly drawn),202 nM,75 nM
,COc1cc2cc(c1Cl)N(C)C(=O)C[C@H](OC(=O)[C@H](C)N(C)C(=O)CCS)[C@@]1(C)O[C@H]1[C@H](C)[C@@H]1C[C@@](O)(NC(=O)O1)[C@H](OC)/C=C/C=C(\C)C2,,11 nM
0.26 nM,CC[C@H](C)[C@@H]([C@@H](CC(=O)N1CCC[C@H]1[C@H](OC)[C@@H](C)C(=O)N[C@H](C)[C@@H](O)c1ccccc1)OC)N(C)C(=O)[C@@H](NC(=O)[C@H](C(C)C)N(C)C(=O)OCCSSCCCN[C@H](Cc1ccccc1)C(=O)N[C@H]1CSSC[C@@H](C(=O)N[C@H](CO)[C@@H](C)O)NC(=O)[C@H]([C@@H](C)O)NC(=O)[C@H](CCCCN)NC(=O)[C@@H](Cc2c[nH]c3ccccc23)NC(=O)[C@H](Cc2ccccc2)NC1=O)C(C)C,560 nM,1470 nM
,CO[C@H]1C(=O)[C@]2(C)[C@@H](OC)C[C@H]3OC[C@@]3(OC(C)=O)[C@H]2[C@H](OC(=O)c2ccccc2)[C@]2(O)C[C@H](OC(=O)[C@H](O)[C@@H](NC(=O)OC(C)(C)C)c3ccccc3)C(C)=C1C2(C)C [CABAZITAXEL],,0.26 nM
0.14 nM,COc1cc2cc(c1Cl)N(C)C(=O)C[C@H](OC(=O)[C@H](C)N(C)C(=O)CCSC1CC(=O)N(CC(=O)NC[C@H](NC(=O)[C@@H]3CSSC[C@H](NC(=O)[C@H](N)Cc4ccccc4)C(=O)N[C@@H](Cc4ccc(O)cc4)C(=O)N[C@H](Cc4c[nH]c5ccccc45)C(=O)N[C@@H](CCCCN)C(=O)N[C@@H]([C@@H](C)O)C(=O)N3)C(N)=O)C1=O)[C@@]1(C)O[C@H]1[C@H](C)[C@@H]1C[C@@](O)(NC(=O)O1)[C@H](OC)/C=C/C=C(\C)C2 (stereo partly drawn),2520 nM,91 nM
0.018 nM,COc1cc2cc(c1Cl)N(C)C(=O)C[C@H](OC(=O)[C@H](C)N(C)C(=O)CCSSC[C@@H](CO)NC(=O)[C@@H]1CSSC[C@H](NC(=O)[C@H](N)Cc3ccccc3)C(=O)N[C@@H](Cc3ccc(O)cc3)C(=O)N[C@H](Cc3c[nH]c4ccccc34)C(=O)N[C@@H](CCCCN)C(=O)N[C@@H]([C@@H](C)O)C(=O)N1)[C@@]1(C)O[C@H]1[C@H](C)[C@@H]1C[C@@](O)(NC(=O)O1)[C@H](OC)/C=C/C=C(\C)C2,1390 nM,42 nM

SMILES,Ki [3],IC50 (NCI-H524 [1]),IC50 (NCI-H524 [2])
COc1cc2cc(c1Cl)N(C)C(=O)C[C@H](OC(=O)[C@H](C)N(C)C(=O)CCC(C)(C)SSC[C@H](NC(=O)[C@@H]1CSSC[C@H](NC(=O)[C@H](N)Cc3ccccc3)C(=O)N[C@@H](Cc3ccc(O)cc3)C(=O)N[C@H](Cc3c[nH]c4ccccc34)C(=O)N[C@@H](CCCCN)C(=O)N[C@@H]([C@@H](C)O)C(=O)N1)C(N)=O)[C@@]1(C)O[C@H]1[C@H](C)[C@@H]1C[C@@](O)(NC(=O)O1)[C@H](OC)/C=C/C=C(\C)C2,0.075 nM,581 nM,27 nM
COc1cc2cc(c1Cl)N(C)C(=O)C[C@H](OC(=O)[C@H](C)N(C)C(=O)CCSSCCC(=O)NCCCC[C@H]1C(=O)N[C@@H](Cc3ccc(O)cc3)C(=O)N[C@H](Cc3c[nH]c4ccccc34)C(=O)N[C@@H](CCCCN)C(=O)N[C@@H]([C@@H](C)O)C(=O)N[C@@H](Cc3ccccc3)C(=O)N1C)[C@@]1(C)O[C@H]1[C@H](C)[C@@H]1C[C@@](O)(NC(=O)O1)[C@H](OC)/C=C/C=C(\C)C2,0.1 nM,865 nM,60 nM
COc1cc2cc(c1Cl)N(C)C(=O)C[C@H](OC(=O)[C@H](C)N(C)C(=O)CCSSCCNC(=O)[C@@H]1CSSC[C@H](NC(=O)[C@H](N)Cc3ccccc3)C(=O)N[C@@H](Cc3ccc(O)cc3)C(=O)N[C@H](Cc3c[nH]c4ccccc34)C(=O)N[C@@H](CCCCN)C(=O)N[C@@H]([C@@H](C)O)C(=O)N1)[C@@]1(C)O[C@H]1[C@H](C)[C@@H]1C[C@@](O)(NC(=O)O1)[C@H](OC)/C=C/C=C(\C)C2,0.061 nM,692 nM,10 nM
COc1cc2cc(c1Cl)N(C)C(=O)C[C@H](OC(=O)[C@H](C)N(C)C(=O)CCSSC[C@H](NC(=O)[C@@H]1CSSC[C@H](NC(=O)[C@H](N)Cc3ccccc3)C(=O)N[C@@H](Cc3ccc(O)cc3)C(=O)N[C@H](Cc3c[nH]c4ccccc34)C(=O)N[C@@H](CCCCN)C(=O)N[C@@H]([C@@H](C)O)C(=O)N1)C(=O)O)[C@@]1(C)O[C@H]1[C@H](C)[C@@H]1C[C@@](O)(NC(=O)O1)[C@H](OC)/C=C/C=C(\C)C2,0.013 nM,1600 nM,183 nM

# Source: ChEMBL document CHEMBL4480406, “Discovery of an SSTR2-Targeting Maytansinoid Conjugate (PEN-221) with Potent Activity in Vitro and in Vivo” (J Med Chem, 2019)
